Measurements collected from several papers.
Compare with care: the assays were run in different laboratories. In brackets after ≈: the same amount, converted by molar mass.

Compound	tested on	effect on	technique	strain	time	measurement	value
O=c1[nH]c2cc(CO)c(Cl)cc2c(=O)n1Cc1cncnc1	Mycobacterium tuberculosis	microbial growth	–	H37RV	–	MIC90	34.5 µM (≈ 11 µg/mL)
FC(F)(F)Oc1ccc(CCNc2cc(-c3ccccn3)nc3nncn23)cc1	Mycobacterium tuberculosis	microbial growth	–	H37RV	–	MIC	4 µM (≈ 1.6 µg/mL)
COc1ccc(-c2cc(C(F)(F)F)c3c(N)c(C(=O)NC45CC6CC(CC(C6)C4)C5)sc3n2)cc1	HepG2	cell growth or viability	–	–	72 h	IC50	> 100 µM
Cc1cc(F)cc(C)c1NC(=N)CC(O)c1cc2c(F)cc(F)cc2c2cc(C(F)(F)F)ccc12 (stereo not drawn)	HepG2	cell growth or viability	neutral red	–	24 h	IC50	6.3 µM
O=c1c2cc(Cl)ccc2[nH]c(=S)n1Cc1ccc(-c2ccccc2)nc1	Mycobacterium tuberculosis	microbial growth	–	H37RV	–	MIC90	> 100 µM
COc1ccc(-c2cc(C(F)(F)F)c3c(N)c(C(=O)NC(C)C4CCCCC4)sc3n2)cc1 (stereo not drawn)	HepG2	cell growth or viability	–	–	72 h	IC50	> 100 µM
COCC(=O)OCc1cc2[nH]c(=S)n(Cc3cccnc3)c(=O)c2cc1Cl	Mycobacterium tuberculosis	microbial growth	–	H37RV	–	MIC90	2.36 µM (≈ 0.958 µg/mL)
COc1ccc(-c2cc(C(F)(F)F)c3c(N)c(C(=O)Nc4ccc(C)cc4C)sc3n2)cc1	HepG2	cell growth or viability	–	–	72 h	IC50	> 100 µM
N.N.[Cl][Pt][Cl]	Ramos	cell growth or viability	ATP luminescence	–	72 h	IC50	2.76 µM
N=C(CC(O)c1cc2c(F)cc(F)cc2c2cc(C(F)(F)F)ccc12)Nc1cccc(F)c1 (stereo not drawn)	HepG2	cell growth or viability	neutral red	–	24 h	IC50	11.4 µM
COC1CN(C(=O)c2sc3ncccc3c2N)C1	HepG2	cell growth or viability	–	–	72 h	IC50	> 100 µM
O=c1c2cc(Cl)ccc2[nH]c(=S)n1Cc1ccc(-c2cscn2)nc1	Mycobacterium tuberculosis	microbial growth	–	H37RV	–	MIC90	> 100 µM
Nc1c(C(=O)N2CCCC2)sc2nc(-c3ccc4c(c3)OCO4)cc(C(F)(F)F)c12	HepG2	cell growth or viability	–	–	72 h	IC50	> 100 µM
N=C(CC(O)c1cc2c(F)cc(F)cc2c2cc(C(F)(F)F)ccc12)Nc1ccc(Br)c(F)c1 (stereo not drawn)	HepG2	cell growth or viability	neutral red	–	24 h	IC50	28.2 µM
CCCc1ccc(CNc2cc(-c3ccccn3)nc3nncn23)cc1	Mycobacterium tuberculosis	microbial growth	–	H37RV	–	MIC	> 100 µM
COCCC(c1cccnc1)n1c(=S)[nH]c2ccc(Cl)cc2c1=O (stereo not drawn)	Mycobacterium tuberculosis	microbial growth	–	H37RV	–	MIC90	> 100 µM
Cc1ccc(CCNc2cc(-c3ccccn3)nc3nncn23)cc1	Mycobacterium tuberculosis	microbial growth	–	H37RV	–	MIC	0.26 µM (≈ 0.0859 µg/mL)
CCCCN(CCCC)C(=N)CC(O)c1cc2c(F)cc(F)cc2c2cc(C(F)(F)F)ccc12 (stereo not drawn)	HepG2	cell growth or viability	neutral red	–	24 h	IC50	16.6 µM
O=c1c2nc(Cl)ccc2[nH]c(=S)n1Cc1cccnc1	Mycobacterium tuberculosis	microbial growth	–	H37RV	–	MIC90	> 100 µM
Cc1nnc2nc(-c3ccccn3)cc(NCCc3ccc(Cl)cc3)n12	Mycobacterium tuberculosis	microbial growth	–	H37RV	5 days	MIC	17 to 50 µM (≈ 6.2 to 18.2 µg/mL)
CCN(CC)C(=O)c1sc2ncccc2c1N	HepG2	cell growth or viability	–	–	72 h	IC50	> 100 µM
NC(=S)c1ccc(Cn2c(=S)[nH]c3ccc(Cl)cc3c2=O)cn1	Mycobacterium tuberculosis	microbial growth	–	H37RV	–	MIC90	> 100 µM
COc1ccc(-c2cc(C(F)(F)F)c3c(N)c(C(=O)NCc4ccccc4)sc3n2)cc1	Mycobacterium tuberculosis	microbial growth	–	H37RV	–	IC50	> 100 µM
Cc1c(F)cccc1NC(=N)CC(O)c1cc2c(F)cc(F)cc2c2cc(C(F)(F)F)ccc12 (stereo not drawn)	HepG2	cell growth or viability	neutral red	–	24 h	IC50	11.3 µM
N#Cc1cc2[nH]c(=S)n(Cc3cccnc3)c(=O)c2cc1Cl	Mycobacterium tuberculosis	microbial growth	–	H37RV	–	MIC90	> 100 µM
Cc1cccc(NC(=O)c2sc3nc(-c4cccs4)cc(C(F)(F)F)c3c2N)c1C	HepG2	cell growth or viability	–	–	72 h	IC50	> 100 µM
Cc1ccc(CCNc2cc(-c3ccccn3)nc3cc(Br)nn23)cc1	Mycobacterium tuberculosis	microbial growth	–	H37RV	–	MIC	25 µM (≈ 10.2 µg/mL)
